An excerpt weighted towards active compounds, which were near 1.2% of everything screened.
Diaphorase act: diaphorase activation or chemical reduction counter-screen; Diaphorase/resazurin coupled assay, resorufin fluorescence, 16 min; hits give high values; 1 = vehicle wells, 0 = NADH-free wells; activation factor at 20 µM; 190,000 compounds, 0.005% hits; AID 1229;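 active means diaphorase activity raised at least twofold by the compound at 20 µM; inactive means activation factor below 2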
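Test system: Clostridium kluyveri diaphorase, purified enzyme; input: enzyme 0.07 U/mL final; buffer or medium: 50 mM HEPES pH 7.4 with 4.542 mM MgCl2, 0.005% Tween 20; also added: 0.114 mM NADH and 0.1 mM resazurin, final amounts; schedule: 16 min enzyme reaction, ambient temperature; technique: fluorescence of resorufin, 544 nm excitation, 590 nm emission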
G6PDH counter: L. mesenteroides G6PDH inhibition counter-screen | 200,000 compounds, 0.12% hits | inhibition, % at 5 µM | Purified L. mesenteroides G6PDH, diaphorase/resazurin coupled fluorescence, 45 min; in the data active means inhibition above about 50%
Diaph inh CS: diaphorase inhibition or chemical oxidation counter-screen. inhibition, % at 20 µM. diaphorase resazurin-to-resorufin fluorescence, NADH, 16 min; bacterial (C. kluyveri) enzyme, not human. 190,000 compounds, 0.69% hits;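 active means primary screen inhibition at 20 µM above a set limit, cut at about 50% in these data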;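 further: plate controls were DMSO with full reaction for no effect and wells lacking NADH for full effect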
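Assay system – diaphorase enzyme from Clostridium kluyveri · Amount – diaphorase 0.14 U/mL (working solution) · Times – reaction incubation of 16 min at room temperature · Controls – No-NADH positive control and DMSO neutral control · Signal – resorufin fluorescence 544/590 nm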
HKDC1 inhibitor: inhibitors of human hexokinase HKDC1; inhibition, % at 20 µM; 340,000 compounds, 0.16% hits; recombinant HKDC1, G6PDH/diaphorase resazurin coupled fluorescence; Q2TB90;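 active means inhibition above about 35% when tested at 20 µM, limit read from the data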;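 further: plate controls were DMSO wells with enzyme for no effect and DMSO wells lacking enzyme for full effect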
Target sequence (Q2TB90 whole entry, looked up): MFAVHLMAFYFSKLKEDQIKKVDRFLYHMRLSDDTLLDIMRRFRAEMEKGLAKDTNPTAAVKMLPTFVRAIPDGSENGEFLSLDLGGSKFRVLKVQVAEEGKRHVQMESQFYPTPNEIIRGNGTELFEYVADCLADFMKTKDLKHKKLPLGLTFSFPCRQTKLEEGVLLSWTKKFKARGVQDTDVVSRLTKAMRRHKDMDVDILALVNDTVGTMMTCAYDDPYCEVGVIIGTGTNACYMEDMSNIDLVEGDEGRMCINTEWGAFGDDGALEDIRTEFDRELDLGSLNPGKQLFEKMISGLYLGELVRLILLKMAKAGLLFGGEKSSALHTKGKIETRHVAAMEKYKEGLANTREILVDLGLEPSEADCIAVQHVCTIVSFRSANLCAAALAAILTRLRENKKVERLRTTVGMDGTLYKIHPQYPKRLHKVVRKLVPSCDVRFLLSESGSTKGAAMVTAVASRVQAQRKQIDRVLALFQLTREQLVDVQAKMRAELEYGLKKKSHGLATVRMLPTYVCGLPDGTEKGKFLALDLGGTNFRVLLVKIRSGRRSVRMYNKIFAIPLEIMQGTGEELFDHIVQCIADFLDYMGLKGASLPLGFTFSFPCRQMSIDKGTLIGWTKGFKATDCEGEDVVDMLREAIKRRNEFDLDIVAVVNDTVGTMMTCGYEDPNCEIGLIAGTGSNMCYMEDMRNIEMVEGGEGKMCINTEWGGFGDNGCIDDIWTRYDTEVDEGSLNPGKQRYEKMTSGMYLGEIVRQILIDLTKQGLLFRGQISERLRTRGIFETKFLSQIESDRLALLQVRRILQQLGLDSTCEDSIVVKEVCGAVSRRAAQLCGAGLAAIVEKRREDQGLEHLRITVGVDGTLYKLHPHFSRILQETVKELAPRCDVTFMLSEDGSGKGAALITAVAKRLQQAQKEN
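Assay system: in-house recombinant HK5 (HKDC1) enzyme. Input: HKDC1 at 5 µg/mL. Medium: Tris pH 8.0 buffer with MgCl2, Tween-20, BSA, BME. Dosing: single 20 µM dose. Schedule: 90 min reaction incubation at room temperature, dark. Signal: resazurin-to-resorufin fluorescence via G6PDH and diaphorase coupling, 525/613 nm. Controls: DMSO-enzyme wells negative, buffer-substituted wells positive.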
PfG6PD inh: PfG6PD (Plasmodium falciparum) enzyme inhibition | inhibition, % at 20 µM | PfGluPho enzyme, NADPH resazurin-diaphorase fluorescence | 350,000 compounds, 0.78% hits | AID 504690;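 active means inhibition reaching at least a set limit at 20 µM in the primary screen, cut at about 59% in these data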;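 further: 0% = DMSO wells with substrate and 100% = DMSO wells lacking glucose-6-phosphate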
PfGluPho conf: PfG6PD inhibition, single-dose confirmed; shares compounds with PfG6PD inh; recombinant PfGluPho, NADPH-diaphorase-resazurin fluorescence; inhibition, % at 20 µM; 2,400 compounds, 34% hits; AID 504753;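 active means inhibition of at least 50% at 20 µM in any single replicate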;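 further: 0% = DMSO with substrate and 100% = DMSO lacking glucose-6-phosphate substrate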
Diaphorase 10uM: inhibits diaphorase or oxidizes, flagging false PfG6PD hits; 820 compounds, 39% hits; diaphorase-coupled resazurin reduction, fluorescence, NADPH 10 uM; shares compounds with PfG6PD inh; inhibition, % at 20 µM;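 active means average inhibition reaching 50% or more with the compound at 20 µM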;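 further: resorufin red fluorescence formed as diaphorase reduces resazurin using NADPH; 0% = DMSO with enzyme and 100% = DMSO without enzyme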
Diaph ctr 30uM: inhibits diaphorase or oxidizes, flagging false PfG6PD hits; AID 504863; Diaphorase/resazurin coupled assay, resorufin fluorescence, 30 uM NADPH; inhibition, % at 20 µM; shares compounds with PfG6PD inh; 820 compounds, 29% hits;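 active means inhibition averaging 50% or more, tested at 20 µM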;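 further: 0% = DMSO with enzyme and 100% = DMSO wells lacking diaphorase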
* marks the source's active call; other numbers are inactive results; x = not tested or not shown.

SMILES | Diaphorase act | G6PDH counter | Diaph inh CS | HKDC1 inhibitor | PfG6PD inh | PfGluPho conf | others
CCNC(=O)O/N=C1\CCCCC1c1ccc([N+](=O)[O-])cc1[N+](=O)[O-] (configuration not stated) | x | x | x | 5.3 | 4.4 | x
COc1ccccc1S(=O)(=O)n1cc(Cc2ccccc2)c(N)n1 | 0.9 | 8.0 | 13.3 | -2.0 | 76.4* | 7.1
CCn1ncc2c(OCc3ccc(C#N)cc3)cc(C)nc21 | 0.9 | 4.5 | 14.1 | 2.2 | 67.9* | 22.3
CCN1CCCC1CNC(=O)c1ccc2c(c1)NC(=O)/C(=C\c1ccc(OC)c(OC)c1)S2 (configuration not stated) | x | x | x | 16.6 | 16.9 | x
Cc1cc(C(=O)O)ccc1-n1c(C)cc(C=C2C(=O)c3ccccc3C2=O)c1C | 0.7 | -0.1 | 28.6 | 1.8 | 80.3* | 46.8* | Diaphorase 10uM=59.7*;Diaph ctr 30uM=41.0
CC(=O)Nc1ccccc1OCC(=O)c1cc(C)n(Cc2cccs2)c1C | 0.8 | -4.5 | 19.7 | -1.2 | -6.8 | x
Oc1ccc(C23CC4CC(CC(C4)C2)C3)cc1O | x | x | x | 0.3 | 82.6* | 70.9* | Diaphorase 10uM=-8.3;Diaph ctr 30uM=-2.1
O=C1CC=Nc2ccc([N+](=O)[O-])cc21 | x | x | x | x | -0.6 | x
CCn1c(C)nc2cc(C(=O)N/N=C/c3ccc(O)c(O)c3O)ccc21 | 0.2 | 22.6 | 75.3* | 15.0 | 84.8* | 90.0* | Diaphorase 10uM=86.1*;Diaph ctr 30uM=89.0*
COc1cccc(S(=O)(=O)N(C)C[C@H]2OCc3cnnn3CCCC(=O)N([C@@H](C)CO)C[C@@H]2C)c1 | x | x | x | x | -5.5 | x
C[C@@H]1CCCCCCCCC(=O)OCCN(C(=O)OC(C)(C)C)[C@H](C)CCCCCCCCC(=O)OCCN(C(=O)OC(C)(C)C)[C@H](C)CCCCCCCCC(=O)OCCN(C(=O)OC(C)(C)C)[C@H](C)CCCCCCCCC(=O)OCCN1C(=O)OC(C)(C)C | x | x | x | -6.9 | 2.5 | x
Cc1cccc2cc(C(c3nnnn3CC3CCCO3)N3CCCC4(CCCCC4)C3)c(=O)[nH]c12 (configuration not stated) | 0.7 | 6.0 | 30.9 | x | x | x
O=C1Nc2ccccc2C1Cc1ccccc1 (configuration not stated) | x | x | x | -4.3 | 29.8 | x
O=c1c2ccccc2sn1-c1nccs1 | 0.5 | 1.7 | 51.3* | -0.2 | 112.4* | 114.6* | Diaphorase 10uM=-25.4;Diaph ctr 30uM=-24.3
COC(=O)[C@H]1C[C@H](OC(=O)Nc2cccs2)[C@@]2(O)CN(S(=O)(=O)c3ccc(C)cc3)CC2[C@H]1C(=O)OC (some centres not stated) | x | x | x | x | 21.5 | x
CC(=NNC(=S)Nc1ccccc1)c1ccccn1 | x | x | x | x | 32.3 | x
O=C(O)C1CCC(C(=O)O)SS1 (configuration not stated) | x | x | x | -3.6 | 3.6 | x
O=C1CC(=O)N(Cc2ccco2)C(=O)N1 | 1 | 1.0 | 4.1 | 12.0 | 3.8 | x
C=CCc1c(C)nc(C)nc1N/N=C/c1ccc([N+](=O)[O-])cc1 | 1 | 6.4 | -4.0 | -0.4 | 15.6 | x
CCOC(=O)c1ccc(NC(=O)c2cccc(S(=O)(=O)N3CCOCC3)c2)cc1 | 0.7 | 10.9 | 31.7 | -1.0 | 18.2 | x
COc1ccc(/C=C/C(=O)c2ccc([N+](=O)[O-])o2)cc1 | x | x | x | 30.6 | 28.8 | x
Cc1ccc2cccc(S(=O)(=O)N3CCCc4ccccc43)c2n1 | 0.8 | 9.4 | 23.4 | 5.8 | 66.9* | 32.6
Cc1ccccc1-n1ncc2c1CC(C)(C)CC2NC(=O)CCC(F)(F)F (configuration not stated) | x | x | x | 0.8 | 10.7 | x
CCN(CC(=O)Nc1ccccc1C(F)(F)F)C(=O)c1ccc2[nH]c3c(c2c1)CC(C)CC3 (configuration not stated) | x | x | x | 0.5 | 89.8* | 36.9
COc1ccc([C@H]2CN(CCc3ccccc3)C(=O)[C@@H]2CC(=O)Nc2ccccc2)cc1 | x | x | x | x | -9.4 | x
SMILES | Diaphorase act | G6PDH counter | Diaph inh CS | HKDC1 inhibitor | PfG6PD inh | PfGluPho conf | others
Cc1ccccc1N/C(SCc1cccc(Br)c1)=C(/C#N)C(N)=O | 0.9 | 4.7 | 10.8 | 1.3 | 97.3* | 67.0* | Diaphorase 10uM=60.6*;Diaph ctr 30uM=32.6
CCc1cc(-c2n[nH]c(C)c2-c2ccccc2Cl)c(O)cc1OC | x | x | x | 3.6 | 98.0* | 51.3* | Diaphorase 10uM=55.0*;Diaph ctr 30uM=34.2
COCCn1c(-c2ccc(F)cc2)nc2cccnc21 | x | x | x | 4.8 | -2.7 | x
CC(=O)Nc1ccc2c(=O)n(-c3ccccc3)sc2c1 | x | x | x | x | 127.0* | 105.4* | Diaphorase 10uM=-15.7;Diaph ctr 30uM=0.8
O=C(Nc1nnc(S(=O)(=O)N2CCOCC2)s1)c1ccccc1 | x | x | x | 1.7 | 62.7* | 30.9
CC(Sc1nnc(NC2CC2)s1)C(=O)Nc1ccc(N2CCOCC2)cc1 (configuration not stated) | x | x | x | -0.3 | 11.2 | x
NC(=O)CN1C(=O)/C(=c2\sc3nc(=O)c(Cc4ccccc4)nn3c2=O)c2ccccc21 | x | x | x | -3.8 | 62.6* | -8.4
CSc1cnn(-c2ccccc2)c(=O)c1SC | 0.9 | 3.9 | 5.1 | 4.0 | 1.6 | x
Cc1ccc(N2CCC3CC2c2cc(-c4ccc(C(F)(F)F)cc4)ccc23)cc1 (configuration not stated) | x | x | x | x | 35.4 | x
Cc1ccc(S(=O)(=O)NCc2nnnn2-c2ccc(F)cc2)cc1 | x | x | x | x | -8.5 | x
COc1ccc(C(=O)Nc2nnc(S(=O)(=O)N3CCOCC3)s2)cc1 | x | x | x | 2.9 | 78.4* | 51.1* | Diaphorase 10uM=38.8;Diaph ctr 30uM=31.8
CC1CCc2[nH]c3ccc(C(=O)N(C)CC(=O)Nc4ccc(F)cc4)cc3c2C1 (configuration not stated) | x | x | x | -0.5 | -1.5 | x
Cc1ccc(N(CC(=O)N2CCCC2)S(C)(=O)=O)c(C)c1 | x | x | x | -1.9 | 2.9 | x
Cc1[nH]c2ccccc2c1/C=N/NC(=O)c1cccc(S(=O)(=O)Nc2ccccc2Cl)c1 | 0.8 | -21.3 | 19.5 | 2.5 | 83.2* | 68.3* | Diaphorase 10uM=64.9*;Diaph ctr 30uM=48.3
CCOC(=O)C1C(C(=O)OCC)C(C)(C)C1N(C)C (configuration not stated) | x | x | x | x | -4.1 | x
Oc1ccc(N2CCN(Cc3ccc(OCCCN4CCCCC4)cc3)CC2)cc1 | 1.1 | 10.5 | -9.6 | 12.0 | 74.8* | 18.1
Clc1ccc(Cl)c(-c2nn3c(COc4ccccc4)nnc3s2)c1 | 1 | -24.7 | 3.2 | -19.0 | 60.3* | 35.6
O=C(N/C(=C\c1ccco1)C(=O)N1CCCC(CO)C1)c1ccccc1 (configuration not stated) | x | x | x | 2.6 | -1.8 | x

Screening results as filed in PubChem.
